Measured values taken from ChEMBL document CHEMBL5113395, “Azetidin-2-one-based small molecules as dual hHDAC6/HDAC8 inhibitors: Investigation of their mechanism of action and impact of dual inhibition profile on cell viability” (Eur J Med Chem, 2022).
≈ marks a conversion by molar mass, not a printed value. Calls of active or inactive are those of the source. No cut-off for these calls is given here.

Experiments:
[1] = Solubility of compound in PBS at pH 7.4 measured after 24 hrs by HPLC/UV/DAD analysis; type: physicochemical
Method in brief: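 10 mM DMSO stock diluted to 250 μM (2.5% DMSO) in 50 mM aqueous PBS pH 7.4. Standard prepared in MeCN/water 60:40. Sealed and shaken 24 h at 25 °C, PTFE-filtered and diluted 1:2 in buffer. Quantified by HPLC/UV/DAD at 254 nm against the 250 μM standard. Triplicate, averaged.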

[2] = Chemical stability of compound in PBS at pH 7.4 measured after 24 hrs by HPLC/UV/DAD analysis; type: physicochemical; settings: read-out: Stability
Method in brief: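 DMSO stock (10 mM) was diluted to 250 µM (2.5% DMSO) in 50 mM PBS, pH 7.4, and kept 24 h at 25 °C with shaking. Peak area at 24 h versus T0 was measured by HPLC/UV/DAD at 254 nm, in triplicate. Stress tests used a methanol solution heated at 40 °C for 24 h, or 24 h under UV 254 nm.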

[3] = Chemical stability of compound in PBS at pH 7.4 incubated for 24 hrs under UV 254 nm stress condition by HPLC/UV/DAD analysis; type: physicochemical; settings: read-out: Stability
[4] = Chemical stability of compound in PBS at pH 7.4 incubated for 24 hrs at 40 degreeC by HPLC/UV/DAD analysis; type: physicochemical; settings: read-out: Stability
[5] = Octanol-water partition coefficient, log P of the compound by HPLC analysis; type: physicochemical
Method in brief: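 Stock of 0.005 M in MeOH, diluted serially in MeOH to build a calibration curve. Compound partitioned between water and n-octanol. LogP taken from the n-octanol/water phase ratio against the calibration curve, quantified by the RP-18 HPLC method at 254 nm.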

[6] = Metabolic stability in human liver microsome assessed as half life at 5 uM in presence of NADPH incubated up to 60 mins by HPLC analysis; type: ADME; settings: liver microsomes
Method in brief: (§1)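 Compound in MeCN was incubated at 5 µM and 37 °C in 100 mM phosphate buffer pH 7.4 with 0.5 mg/mL human or mouse liver microsomal protein. Reactions were started with an NADPH-regenerating system (2 mM NADPH, glucose-6-phosphate, G6PDH, MgCl2) and stopped with MeCN over 0–60 min. Remaining compound was measured by HPLC-UV at 254 nm, in triplicate, with first-order decay fitting.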

[7] = Metabolic stability in mouse liver microsome assessed as half life at 5 uM in presence of NADPH incubated up to 60 mins by HPLC analysis; type: ADME; settings: liver microsomes; method in brief: as §1
[8] = Metabolic stability in mouse liver microsome assessed as intrinsic clearance at 5 uM measured per mg protein in presence of NADPH incubated up to 60 mins by HPLC analysis; type: ADME; settings: microsomes, 1 h
Method in brief: (§2)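 Compound (in MeCN) at 5 μM incubated at 37 °C in 100 mM phosphate buffer pH 7.4 with 0.5 mg/mL liver microsomal protein (rat, mouse or human). CYP reactions started with NADPH-generating system (2 mM NADPH, glucose-6-phosphate, G6P dehydrogenase, MgCl2). Stopped with MeCN at intervals over 0–60 min. Remaining parent quantified by HPLC-UV at 254 nm. Ln % recovery vs time fitted to first-order decay. Triplicate incubations.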

[9] = Metabolic stability in rat liver microsome assessed as intrinsic clearance at 5 uM measured per mg protein in presence of NADPH incubated up to 60 mins by HPLC analysis; type: ADME; settings: microsomes, 1 h; method in brief: as §2
[10] = Toxicity in zebrafish AB embryos assessed as tolerance at 25 to 75 uM measured after 24 hrs; settings: Danio rerio, in vivo
[11] = Toxicity in zebrafish AB embryos assessed as changes in dead and live embryos at 25 to 75 uM measured after 24 hrs; settings: Danio rerio, in vivo
Danio rerio = test: In vivo inhibition of HDAC6 in zebrafish AB embryos assessed as increase in acetylation level of alpha-tubulin at 25 to 75 uM measured after 24 hrs by Western blot analysis; settings: dose 25-75 µM
[12] = Cardiotoxicity in Langendorff-perfused Wistar rat heart assessed as effect on HR at 0.01 uM by ECG analysis (reference value: 252.3 +/-10.1 bpm); type: toxicity, tissue-based
[13] = Cardiotoxicity in Langendorff-perfused Wistar rat heart assessed as effect on HR at 1 uM by ECG analysis (reference value: 252.3 +/-10.1 bpm); type: toxicity, tissue-based
[14] = Cardiotoxicity in Langendorff-perfused Wistar rat heart assessed as effect on HR at 10 uM by ECG analysis (reference value: 252.3 +/-10.1 bpm); type: toxicity, tissue-based
[15] = Cardiotoxicity in Langendorff-perfused Wistar rat heart assessed as effect on RR time at 0.1 uM by ECG analysis (reference value: 239.5+/-9.2 milliseconds); type: toxicity, tissue-based
[16] = Cardiotoxicity in Langendorff-perfused Wistar rat heart assessed as effect on RR time at 1 uM by ECG analysis (reference value: 239.5+/-9.2 milliseconds); type: toxicity, tissue-based
[17] = Cardiotoxicity in Langendorff-perfused Wistar rat heart assessed as effect on PQ interval time at 1 uM by ECG analysis (reference value: 45.4+/-3.9 milliseconds); type: toxicity, tissue-based
[18] = Cardiotoxicity in Langendorff-perfused Wistar rat heart assessed as effect on QRS interval time at 0.01 uM by ECG analysis (reference value: 13.3+/-0.6 milliseconds); type: toxicity, tissue-based
[19] = Cardiotoxicity in Langendorff-perfused Wistar rat heart assessed as effect on QRS interval time at 10 uM by ECG analysis (reference value: 13.3+/-0.6 milliseconds); type: toxicity, tissue-based
[20] = Cardiotoxicity in Langendorff-perfused Wistar rat heart assessed as effect on QT interval time at 0.1 uM by ECG analysis (reference value: 66.1+/-1.1 milliseconds); type: toxicity, tissue-based
[21] = Cardiotoxicity in Langendorff-perfused Wistar rat heart assessed as effect on QT interval time at 1 uM by ECG analysis (reference value: 66.1+/-1.1 milliseconds); type: toxicity, tissue-based
[22] = Cardiotoxicity in Langendorff-perfused Wistar rat heart assessed as effect on QT interval time at 10 uM by ECG analysis (reference value: 66.1+/-1.1 milliseconds); type: toxicity, tissue-based
[23] = Cardiotoxicity in Langendorff-perfused Wistar rat heart assessed as effect on QTc interval time at 0.01 uM by ECG analysis (reference value: 66.4+/-1.3 milliseconds); type: toxicity, tissue-based
[24] = Cardiotoxicity in Langendorff-perfused Wistar rat heart assessed as effect on QTc interval time at 0.1 uM by ECG analysis (reference value: 66.4+/-1.3 milliseconds); type: toxicity, tissue-based
[25] = Cardiotoxicity in Langendorff-perfused Wistar rat heart assessed as effect on QTc interval time at 1 uM by ECG analysis (reference value: 66.4+/-1.3 milliseconds); type: toxicity, tissue-based
[26] = Cardiotoxicity in Langendorff-perfused Wistar rat heart assessed as effect on QTc interval time at 10 uM by ECG analysis (reference value: 66.4+/-1.3 milliseconds); type: toxicity, tissue-based

SMILES	solubility at 24 h [1] [µM]	remaining at 24 h [2] [%]	remaining at 24 h [3] [%]	remaining at 24 h [4] [%]	logP [5]	half-life at 5 µM [6] [min]	half-life at 5 µM [7] [min]	CLH [8] [µL/min]	CLH [9] [µL/min]	Activity [10]	Activity [11]	Activity (Danio rerio)	further results
O=C(NO)c1ccc(CNC(=O)N2CCC(N3C(=O)[C@H](c4ccccc4)[C@H]3c3ccccc3)CC2)cc1 (racemic)	70 (≈ 34.9 µg/mL)	73	100	100	2.75	54	64	35.38	8.43	Non-Toxic	Non-Toxic	Active	–
O=C(NO)c1ccc(CNC(=O)N2CCC(N3CC(c4ccccc4)(c4ccccc4)C3=O)CC2)cc1	10 (≈ 4.99 µg/mL)	75	100	94	2.78	19	67	33.63	7.39	Non-Toxic	Non-Toxic	Active	Activity [12]: 251.2 bpm; Activity [13]: 252 bpm; Activity [14]: 248.4 bpm; Time [15]: 233.1 ms; Time [16]: 237.2 ms; Time [17]: 46.2 ms; Time [18]: 12.8 ms; Time [19]: 13.9 ms; Time [20]: 66.1 ms; Time [21]: 68.1 ms; Time [22]: 68.5 ms; Time [23]: 66.9 ms; Time [24]: 68.2 ms; Time [25]: 68.9 ms; Time [26]: 68.6 ms
